HTR2A ag: activates the mouse 5-HT2A serotonin receptor; CHO-K1 mHTR2A beta-arrestin complementation, luminescence; percent of 30 µM serotonin response; activation, % at 7.6 µM; P35363; actives 0.66% (n = 360,000);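 active = activation above a run cutoff, the mean activation of all tested compounds plus 3 SD, cut at about 14% in these data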;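 also: 0% = plate median of compound wells and 100% = 30 µM serotonin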
VIM-2 inh: blocks Pseudomonas aeruginosa VIM-2 metallo-beta-lactamase. AID 1527. purified VIM-2, nitrocefin hydrolysis, epi-absorbance fluorescence. actives 0.89% (n = 290,000). inhibition, % at 5.6 µM;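 active = inhibition above the mean of all tested compounds plus 3 SD, cutoff set per screening run, cut at about 7.5% in these data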;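 also: red hydrolysis product quenches plate fluorescence so inhibitors raise well fluorescence; 0% = enzyme with DMSO and 100% = DMSO without enzyme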
dFosB act: mouse delta FosB homodimer activation. P13346. purified delta FosB, TAMRA-CDK5 oligo fluorescence polarization; percent of positive-control signal above neutral wells. activation, % at 25 µM. actives 0.99% (n = 340,000);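 active = mean activation above about 17%, with every replicate also reaching it, limit read from the data, passing the limit was not always enough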
Target sequence (P13346 whole entry, looked up): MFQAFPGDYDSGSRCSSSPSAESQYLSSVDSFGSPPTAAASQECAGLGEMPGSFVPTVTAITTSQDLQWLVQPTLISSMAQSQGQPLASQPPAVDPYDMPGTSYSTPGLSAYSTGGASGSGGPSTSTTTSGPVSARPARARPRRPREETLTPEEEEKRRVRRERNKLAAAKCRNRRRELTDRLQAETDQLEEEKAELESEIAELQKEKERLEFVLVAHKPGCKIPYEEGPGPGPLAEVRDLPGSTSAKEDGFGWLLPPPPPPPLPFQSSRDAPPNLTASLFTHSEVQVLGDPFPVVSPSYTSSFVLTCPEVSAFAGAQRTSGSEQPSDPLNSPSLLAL
IMP-1 inh-1: inhibitors of Pseudomonas aeruginosa IMP-1 metallo-beta-lactamase | actives 0.45% (n = 290,000) | inhibition, % at 5.6 µM | purified IMP-1, nitrocefin hydrolysis, epi-absorbance fluorescence;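 active = inhibition above the mean plus 3 SD of all compounds in the same screening run, cut at about 4.5% in these data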;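 also: 0% = IMP-1 with DMSO and 100% = DMSO wells lacking enzyme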
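assay system = purified recombinant IMP-1 metallo-beta-lactamase enzyme | schedule = 15 min preincubation plus 25 min reaction at 25 °C | signal = Epi-absorbance fluorescence, 480 nm excitation, 530 nm emission | read-out basis = percent inhibition from optical density relative to buffer-blank wells | controls = IMP-1 with DMSO as 0%, enzyme-free DMSO as 100%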
IMP-1 inh-2: selectivity counter-screen for VIM-2 inhibitors: IMP-1 metallo-beta-lactamase inhibitors; shares compounds with VIM-2 inh; purified IMP-1, nitrocefin hydrolysis, epi-absorbance fluorescence; inhibition, % at 5.6 µM; 1,300 tested, under 10 active; call rule not given here;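 also: 0% = enzyme with vehicle and 100% = vehicle without enzyme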
VIM-2 FRET inh: inhibits VIM-2 in FRET assay to exclude epi-absorbance artifacts | inhibition, % at 5.6 µM | shares compounds with VIM-2 inh | actives 23% (n = 1,300) | purified VIM-2, CCF2 FRET substrate hydrolysis;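 active = inhibition above the mean of all tested compounds plus 3 SD, cut at about 19% in these data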;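 also: 0% = VIM-2 plus DMSO and 100% = no enzyme wells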
TEM-1 inh: blocks E. coli TEM-1 beta-lactamase in VIM-2 selectivity screen; shares compounds with VIM-2 inh; Purified TEM-1, nitrocefin hydrolysis, epi-absorbance fluorescence; inhibition, % at 5.6 µM; actives 3% (n = 1,300); AID 1866;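 active = inhibition above that campaign's mean inhibition plus 3 SD, cut at about 0.46% in these data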;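 also: 0% = TEM-1 with DMSO and 100% = TEM-1 with 100 µM potassium clavulanate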
Target sequence (P62593 whole entry, looked up): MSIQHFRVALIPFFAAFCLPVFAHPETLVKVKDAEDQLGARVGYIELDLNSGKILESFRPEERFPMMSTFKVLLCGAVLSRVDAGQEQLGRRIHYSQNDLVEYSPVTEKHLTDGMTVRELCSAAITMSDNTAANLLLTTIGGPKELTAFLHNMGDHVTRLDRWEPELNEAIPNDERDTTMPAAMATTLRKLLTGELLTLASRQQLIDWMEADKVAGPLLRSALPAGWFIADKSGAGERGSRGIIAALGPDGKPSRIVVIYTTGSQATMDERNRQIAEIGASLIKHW
VIM-2 confirm 2: confirmation of P. aeruginosa VIM-2 metallo-beta-lactamase inhibitors. shares compounds with VIM-2 inh. purified VIM-2, nitrocefin hydrolysis, epi-absorbance. inhibition, % at 5.6 µM. actives 96% (n = 1,300). AID 2187;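 active = inhibition of the VIM-2 beta-lactamase enzyme above about 11% from the earlier first-round screen, limit read from the data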;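 also: 0% = VIM-2 with DMSO and 100% = buffer wells without enzyme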
* marks the source's active call; other numbers are inactive results; x = no result given. Sampled rows, rich in hits. Any-hit rate of the full collection: about 2.5%.

SMILES	HTR2A ag	VIM-2 inh	dFosB act	IMP-1 inh-1	IMP-1 inh-2	VIM-2 FRET inh	TEM-1 inh	VIM-2 confirm 2
O=C(COc1ccc2c3c(c(=O)oc2c1)CCC3)NCCCN1CCOCC1	-3	24*	-10	0	-3	3	-6	31*
COc1ccc(NC(=O)CCOc2ccc(C)cc2)c(OC)c1	-1	0	-3	-1	x	x	x	x
Cc1ccc(C2=NN(C(=O)C3CCCO3)C(c3ccco3)C2)cc1 (stereo not drawn)	1	14*	-4	-2	-3	27*	-6	17*
C[C@]12CCC(O)CC1=CCC1C2CC[C@]2(C)/C(=N\NC(N)=S)CCC12 (stereo partly drawn)	-4	-3	4	-2	x	x	x	x
O=C(COC(=O)/C=C/c1ccc2c(c1)OCO2)NCc1ccccc1	-3	x	6	x	x	x	x	x
CCN(CC)C(=O)CSc1nnc2c3ccccc3n(C)c2n1	6	14*	-8	-6	-3	0	-5	24*
COc1ccc(-c2cc(C(F)(F)F)nc(N3CCN(C)CC3)n2)cc1	-12	17*	-16	-4	-2	36*	-7	25*
O=S(=O)(c1ccc2c(c1)CCCC2)N1CCNCC1	1	x	-2	x	x	x	x	x
COCCN1C(=O)CCC1(C)c1nnnn1-c1ccc2c(c1)OCCO2 (stereo not drawn)	11	x	x	x	x	x	x	x
O=C(Nc1ccc(N2CCCC2)cc1)c1ccc(Cl)cc1Cl	-1	-1	0	-5	x	x	x	x
C/C(=C\CNc1ncnc2nc[nH]c12)CO	0	x	-4	x	x	x	x	x
CCOC(=O)Cc1nnc(NC(=O)CSc2nnc3c4ccccc4n(C)c3n2)s1	1	17*	-4	-3	-2	-1	-11	38*
Cc1c(C#N)c(O)n(CCO)c(=O)c1N=Nc1ccc(S(N)(=O)=O)cc1	-1	-2	-8	-5	x	x	x	x
Cc1cccc(-c2n[nH]c(=S)n2-c2ccccc2)c1[N+](=O)[O-]	-1	34*	-8	-2	-2	62*	-7	44*
COc1ccccc1NC(=O)NC1(C)CCS(=O)(=O)C1 (stereo not drawn)	-2	-5	5	-3	x	x	x	x
CCOC(=O)c1c(O)c(Cl)c(C)[nH]c1=O	-1	-4	2	-2	x	x	x	x
CC(Oc1ccc2c3c(c(=O)oc2c1)CCC3)C(=O)NC1CCN(Cc2ccccc2)CC1 (stereo not drawn)	-8	22*	-5	-3	-3	2	-6	31*
O=C(CSc1nnc(NC(=O)c2ccccc2[N+](=O)[O-])s1)NCC1CCCO1 (stereo not drawn)	-4	19*	-5	-2	-3	35*	-6	23*
CCOc1cc2nc(-c3ccc(OC)c(OC)c3)nc(NCCCN3CCOCC3)c2cc1OC	-4	26*	1	0	-4	3	-7	49*
CN1CCN(c2ccc(NC(=O)c3ccc(Br)o3)cc2)CC1	-2	14*	8	-2	-3	3	-6	31*
COc1ccc2c(c1)OC[C@H]1[C@H]2N2C(=O)[C@H](C)NC(=O)[C@@]2(C)[C@H]1c1ccccc1	1	x	1	x	x	x	x	x
CC(Oc1cc2oc(=O)c3c(c2cc1Cl)CCCC3)C(=O)NCCN1CCOCC1 (stereo not drawn)	-6	13*	-14	1	-4	-3	-5	15*
O=C(CCN1C(=O)/C(=C/c2ccccc2F)SC1=S)NCCCn1ccnc1	-6	37*	-11	-1	-2	44*	-8	41*
COc1ccccc1-n1c(-c2ccccc2)n[nH]c1=S	9	15*	-2	-4	-2	46*	-7	26*
CC1(C)Cc2c(sc(NC(=O)C(=O)NCCCN3CCOCC3)c2C(N)=O)CO1	3	-4	-4	-3	x	x	x	x
SMILES	HTR2A ag	VIM-2 inh	dFosB act	IMP-1 inh-1	IMP-1 inh-2	VIM-2 FRET inh	TEM-1 inh	VIM-2 confirm 2
CN1CCN(c2ccc(NC(=S)NC(=O)/C=C/c3ccco3)cc2)CC1	-11	50*	-7	1	0	-3	-2	67*
COC(=O)c1c(NC(=O)c2ccco2)sc2c1CCN(C(C)=O)C2	5	21*	-21	-1	-3	-5	-6	30*
COc1ccc(NC(=O)c2ccc(-c3ccc([N+](=O)[O-])cc3)o2)cc1	0	-1	-6	-3	x	x	x	x
CC(Oc1ccc2c(c1)oc(=O)c1ccccc12)C(=O)NCCN1CCOCC1 (stereo not drawn)	-2	14*	-7	3	-3	-1	-7	23*
CCc1cc2c(CN3CCN(CC)CC3)cc(=O)oc2cc1O	-2	21*	1	0	-4	-22	-6	25*
CC(CN1CCCCC1)OC(=O)c1ccco1 (stereo not drawn)	-5	0	1	-1	x	x	x	x
N#CC1=C(N)Oc2cc(N)ccc2C1c1ccsc1 (stereo not drawn)	1	-2	2	-3	x	x	x	x
Cc1nc(-c2ccc(F)cc2)c(CC(=O)N2CCN(S(=O)(=O)c3cccc(F)c3)CC2)s1	-9	x	-2	x	x	x	x	x
Cc1cnc(NC(=O)Cc2ccccc2Cl)s1	6	-5	-8	-1	x	x	x	x
CN1CCN(C(=O)CSc2nc(-c3ccco3)cc(C(F)(F)F)n2)CC1	-4	43*	-5	0	-3	2	-6	57*
S=c1[nH]nc(-c2ccccc2)n1Cc1ccccc1	3	13*	-4	2	-3	34*	-8	22*
COc1ccc(-c2c(C#Cc3ccsc3)c3cc(-c4cccc5[nH]ccc45)ccc3n2C)cc1	-9	x	0	x	x	x	x	x
CCn1c(-c2ccco2)n[nH]c1=S	0	4	-2	-1	x	x	x	x
CCn1c(SCC(=O)Nc2cc(C)on2)nnc1-c1ccc(S(=O)(=O)N2CCCC2)cc1	0	-3	-7	-2	x	x	x	x
COc1ccc(S(=O)(=O)n2nc(OC(=O)c3cccs3)cc2NC(=O)c2cccs2)cc1	8	74*	-7	-1	-3	37*	5.7*	16*
C#Cc1ccc([C@H]2C=C(C(=O)NCc3ccccc3)O[C@@H](OCc3ccc(CO)cc3)C2)cc1	-11	x	-10	x	x	x	x	x
CC1CCN(CCCNC(=O)c2cc3c(=O)n(C)c4ccccc4c3n2C)CC1	-6	21*	-32	-3	-2	2	-7	31*
COC(=O)c1ccccc1NC(=O)Cn1cnc2c(cnn2-c2ccc(C)c(C)c2)c1=O	x	-1	x	-1	x	x	x	x
Cc1c(C)c2c(OCC(=O)NCC(C)C)cc3c(c2oc1=O)CCC(C)(C)O3	3	-1	-3	-5	x	x	x	x
